Experimental data gathered from unrelated publications.
Each line is one published result; the experiments were not run side by side.

For CC(C)(C)NC(=O)N[C@H](C(=O)N1C[C@H]2[C@@H]([C@H]1C(=O)NC(CC1CCC1)C(=O)C(N)=O)C2(C)C)C(C)(C)C (some centres unmarked), the CC50 was greater than 100 µM (HCT-8; cell growth or viability, neutral red; 48 h).
The CC50 of NC(=O)c1ncn([C@@H]2O[C@H](CO)[C@@H](O)[C@H]2O)n1 is reported as greater than 250 µM (HeLa; cell growth or viability, MTS).
With Cc1nc(Nc2ccc(NC(=O)c3ccco3)cc2)cc(-n2cccn2)n1 the CC50 was greater than 100 µM (HeLa; cell growth or viability, MTS).
COc1cc(Br)c(C=NNc2nc(-c3ccc(F)cc3)cs2)cc1OC gave a haemolysis of 3.06% (haemolysis; human; 10 µM, 30 min, pH 7.4).
For CCCCCCCCCCOc1cc2c(O)c(C(=O)OCC)cnc2cc1OCC, the IC50 was greater than 100 µM (HeLa; cell growth or viability; 72 h).
CC[C@H](C)[C@H](N)C(=O)N[C@@H](CC(N)=O)C(=O)N[C@@H](CC(C)C)C(=O)N[C@@H](CCCCN)C(=O)N[C@@H](C)C(=O)N[C@@H](CC(C)C)C(=O)N[C@@H](C)C(=O)N[C@@H](C)C(=O)N[C@@H](CC(C)C)C(=O)N[C@@H](C)C(=O)N[C@@H](CCCCN)C(=O)N[C@@H](CCCCN)C(=O)N[C@H](C(=O)N[C@@H](CC(C)C)C(N)=O)[C@@H](C)CC has a haemolysis of no more than 15% (haemolysis; human; 100 µM).
CN[C@H](CC(C)C)C(=O)N[C@H]1C(=O)N[C@@H](CC(N)=O)C(=O)N[C@H]2C(=O)N[C@H]3C(=O)N[C@H](C(=O)N[C@H](C(=O)O)c4cc(O)cc(O)c4-c4cc3ccc4O)[C@H](O)c3ccc(c(Cl)c3)Oc3cc2cc(c3O[C@@H]2O[C@H](CO)[C@@H](O)[C@H](O)[C@H]2O[C@H]2C[C@](C)(N)[C@H](O)[C@H](C)O2)Oc2ccc(cc2Cl)[C@H]1O has a haemolysis of no more than 1% (haemolysis; human; 200 µM, 1 h, pH 7.2).
CCCC[C@@H]1NC(=O)[C@H](Cc2ccc(O)cc2)NC(=O)[C@@H]2CCCN2C(=O)[C@H](CC(=O)O)NC(=O)[C@H](C)NC(=O)[C@H](Cc2ccccc2)NC(=O)[C@@H]2CSCCC(=O)N3CN(CN(C3)C(=O)CCSC[C@@H](C(=O)N[C@@H](CNC(=O)CCOCCOCCOCCOCCOCCn3cc(CCC(=O)N[C@H]4CSCCC(=O)N5CN6CN(C5)C(=O)CCSC[C@H](NC(=O)[C@@H](CC(=O)O)NC(=O)[C@H](Cc5cccc7ccccc57)NC(=O)[C@@H]5CCCN5C4=O)C(=O)N[C@@H](CCSC)C(=O)N[C@@H](CCCCNC(=N)N)C(=O)N[C@@H](CC(=O)O)C(=O)N[C@@H](Cc4c[nH]c5ccccc45)C(=O)N[C@@H](CO)C(=O)N[C@@H]([C@@H](C)O)C(=O)N4CCC[C@H]4C(=O)N4C[C@H](O)C[C@H]4C(=O)N[C@@H](Cc4c[nH]c5ccccc45)C(=O)N[C@H](C(N)=O)CSCCC6=O)nn3)C(N)=O)NC1=O)C(=O)CCSC[C@H](NC(C)=O)C(=O)N[C@@H](CC(C)(C)C)C(=O)N1CCC[C@H]1C(=O)N[C@@H](CCC(=O)O)C(=O)N[C@H](C)C(=O)N1CCC[C@H]1C(=O)N[C@@H](Cc1ccc(O)cc1)C(=O)N2 gave a clearance of 0.96 L/h/kg (rat, plasma; intravenous, 2 mg/kg).
The clearance of [2H]C([2H])([2H])n1cc2cc(Nc3nc(=O)n(Cc4ncn(C)n4)c(=O)n3Cc3cc(F)c(F)cc3F)c(Cl)cc2n1 is reported as 0.0617 L/h/kg (male Sprague-Dawley rat, plasma; intravenous, 5 mg/kg).
The clearance of CCCC[C@@H]1NC(=O)[C@H](Cc2ccc(O)cc2)NC(=O)[C@@H]2CCCN2C(=O)[C@H](CC(=O)O)NC(=O)[C@H](C)NC(=O)[C@H](Cc2ccccc2)NC(=O)[C@@H]2CSCCC(=O)N3CN(CN(C3)C(=O)CCSC[C@H](NC(C)=O)C(=O)N[C@@H](CC(C)(C)C)C(=O)N3CCC[C@H]3C(=O)N[C@@H](CCC(=O)O)C(=O)N[C@H](CCCCNC(=O)CCc3cn(CCOCCOCCOCCN(CCOCCOCCOCCC(=O)N[C@H]4CSCCC(=O)N5CN6CN(C5)C(=O)CCSC[C@H](NC(=O)[C@@H](CC(=O)O)NC(=O)[C@H](Cc5cccc7ccccc57)NC(=O)[C@@H]5CCCN5C4=O)C(=O)N[C@@H](CCSC)C(=O)N[C@@H](CCCCNC(=N)N)C(=O)N[C@@H](CC(=O)O)C(=O)N[C@@H](Cc4c[nH]c5ccccc45)C(=O)N[C@@H](CO)C(=O)N[C@@H]([C@@H](C)O)C(=O)N4CCC[C@H]4C(=O)N4C[C@H](O)C[C@H]4C(=O)N[C@@H](Cc4c[nH]c5ccccc45)C(=O)N[C@H](C(N)=O)CSCCC6=O)CCOCCOCCOCCn4cc(CCC(=O)NCCCC[C@H]5NC(=O)[C@H](CCC(=O)O)NC(=O)[C@@H]6CCCN6C(=O)[C@H](CC(C)(C)C)NC(=O)[C@@H](NC(C)=O)CSCCC(=O)N6CN7CN(C6)C(=O)CCSC[C@H](NC(=O)[C@H](Cc6ccc(O)cc6)NC(=O)[C@@H]6CCCN6C5=O)C(=O)N[C@@H](Cc5ccccc5)C(=O)N[C@@H](C)C(=O)N[C@@H](CC(=O)O)C(=O)N5CCC[C@H]5C(=O)N[C@@H](Cc5ccc(O)cc5)C(=O)N[C@@H](CCCC)C(=O)N[C@H](C(N)=O)CSCCC7=O)nn4)nn3)C(=O)N3CCC[C@H]3C(=O)N[C@@H](Cc3ccc(O)cc3)C(=O)N2)C(=O)CCSC[C@@H](C(N)=O)NC1=O is reported as 0.78 L/h/kg (rat, plasma; intravenous, 2 mg/kg).
For Nc1ncnc2c1ncn2C[C@H](O)CO, the CC50 was greater than 250 µM (HeLa; cell growth or viability, MTS).
